Measured values from ChEMBL document CHEMBL4028881, “Synthesis, Pharmacology, and Molecular Docking Studies on 6-Desoxo-N-methylmorphinans as Potent μ-Opioid Receptor Agonists” (J Med Chem, 2017).

What was measured:
Mus musculus = experiment: Potency index, ratio of moprhine ED50 for antinociceptive activity in sc dosed […] mouse to compound ED50 for antinociceptive activity in sc dosed CD1 mouse; format: functional
[1] = target: Mu-type opioid receptor (Homo sapiens) (UniProt P35372); experiment: Displacement of [3H]-DAMGO from recombinant human MOR expressed in CHO cell membranes after 60 mins by liquid scintillation counting
In short: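 Competition binding on membranes from CHO cells stably transfected with recombinant human MOR. Affinity is reported as Ki. Values are mean ± SEM of at least three independent experiments.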

[2] = target: Mu-type opioid receptor (Homo sapiens) (UniProt P35372); experiment: Agonist activity at recombinant human MOR expressed in CHO cell membranes after 60 mins by [35S]GTPgammaS binding assay; format: functional
In short: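 [35S]GTPγS binding stimulated by ligand in membranes from CHO cells stably expressing human MOR. Values are mean ± SEM of at least three independent experiments.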

Homo sapiens = species on record: Homo sapiens; experiment: Selectivity ratio of Ki for recombinant human DOR expressed in CHO cell membranes to Ki for recombinant human MOR expressed in CHO cell membranes; format: cell-based

Mu-type opioid receptor (Homo sapiens), sequence (P35372 whole entry): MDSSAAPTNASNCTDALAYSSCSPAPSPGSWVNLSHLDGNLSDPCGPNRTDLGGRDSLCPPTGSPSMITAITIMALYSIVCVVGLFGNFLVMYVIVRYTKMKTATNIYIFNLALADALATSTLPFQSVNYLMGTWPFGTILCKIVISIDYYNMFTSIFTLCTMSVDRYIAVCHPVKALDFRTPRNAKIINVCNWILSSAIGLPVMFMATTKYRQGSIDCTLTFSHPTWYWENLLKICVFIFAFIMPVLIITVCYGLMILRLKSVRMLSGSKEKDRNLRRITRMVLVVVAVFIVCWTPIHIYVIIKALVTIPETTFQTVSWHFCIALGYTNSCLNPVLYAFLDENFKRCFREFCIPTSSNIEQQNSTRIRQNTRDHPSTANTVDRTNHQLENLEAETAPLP

CO[C@@]12CCC(=O)[C@]3(C)Oc4c(O)ccc5c4[C@@]31CCN(C)[C@@H]2C5 was tested, and the “Ratio ED50” value (Mus musculus) was “<=1020”, the inhibition [1] was “Dose-dependent effect” and the Activity [2] was “Dose-dependent effect”.

In the case of CO[C@@]12CCC[C@]3(C)Oc4c(O)ccc5c4[C@@]31CCN(C)[C@@H]2C5, the “Ratio ED50” value (Mus musculus) is reported as “<=1020”.

For CN1CC[C@]23c4c5ccc(O)c4O[C@H]2C(=O)CC[C@@]3(OCc2ccccc2)[C@H]1C5, the “Ratio ED50” value (Mus musculus) was “<=1020”, the inhibition [1] was “Dose-dependent effect” and the Activity [2] was “Dose-dependent effect”.

CN1CC[C@]23c4c5ccc(O)c4O[C@H]2CCC[C@@]3(OCc2ccccc2)[C@H]1C5 was tested, and the “Ratio ED50” value (Mus musculus) was “<=1020”, the inhibition [1] was “Dose-dependent effect” and the Ratio Ki (Homo sapiens) was 21. For the same compound, the Activity [2] was “Dose-dependent effect”.

CO[C@@]12CCC(=O)[C@@H]3Oc4c(O)ccc5c4[C@@]31CCN(C)[C@@H]2C5 was tested, and the “Ratio ED50” value (Mus musculus) was “<=1020”, the inhibition [1] was “Dose-dependent effect” and the Activity [2] was “Dose-dependent effect”.

For CN1CC[C@]23c4c5ccc(O)c4O[C@H]2CCC[C@@]3(O)[C@H]1C5, the “Ratio ED50” value (Mus musculus) was “<=1020”, the inhibition [1] was “Dose-dependent effect” and the Activity [2] was “Dose-dependent effect”.

For CO[C@@]12CCC[C@@H]3Oc4c(O)ccc5c4[C@@]31CCN(C)[C@@H]2C5, the “Ratio ED50” value (Mus musculus) was “<=1020”, the inhibition [1] was “Dose-dependent effect” and the Activity [2] was “Dose-dependent effect”.
